According to ChEMBL document CHEMBL4052583, “A Potent, Selective, and Orally Bioavailable HCV NS5A Inhibitor for Treatment of Hepatitis C Virus: (S)-1-((R)-2-(Cyclopropanecarboxamido)-2-phenylacetyl)-N-(4-phenylthiazol-2-yl)pyrrolidine-2-carboxamide” (J Med Chem, 2017):

What was measured:
[1] = Clearance in Sprague-Dawley rat at 1 mg/kg, iv after 1 to 24 hrs by HPLC-MS/MS method; type: ADME, organism-based; conditions: in vivo
Outline: (§1)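 Rats received a single intravenous dose of 1 mg/kg. Clearance (mL/min/kg), steady-state volume of distribution (L/kg), half-life (h) and AUC (ng/mL×h) were reported as mean ± spread.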

[2] = Volume of distribution at steady state in Sprague-Dawley rat at 1 mg/kg, iv after 1 to 24 hrs by HPLC-MS/MS method; type: ADME, organism-based; conditions: in vivo, read-out: Vdss; outline: as §1
[3] = Inhibition of NS5A in HCV genotype 1b Ava5 infected in human HuH7 cells containing Ava5-EG(D4AB)SEAP subgenomic replicons assessed as reduction in viral replicon growth incubated for 1 day by Phospha-light assay method; type: cell-based, Hepatitis C virus subtype 1b; conditions: Hepatitis C virus, Ava5, 24 h
[4] = Cytotoxic activity against human HuH7 cells containing HCV subgenomic replicons Ava5-EG(D4AB)SEAP by MTS assay; type: cell-based, Huh-7
[5] = Half life in Sprague-Dawley rat at 1 mg/kg, iv after 1 to 24 hrs by HPLC-MS/MS method; type: ADME, organism-based; conditions: in vivo; outline: as §1
[6] = AUC in Sprague-Dawley rat at 1 mg/kg, iv after 1 to 24 hrs by HPLC-MS/MS method; type: ADME, organism-based; conditions: in vivo; outline: as §1
[7] = Cmax in Sprague-Dawley rat at 5 mg/kg, po after 1 to 24 hrs by HPLC-MS/MS method; type: ADME, organism-based; parameters: dose 5 mg/kg, route oral; conditions: in vivo
Outline: (§2)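 Rats were dosed orally at 5 mg/kg. Tmax (h), Cmax (ng/mL), AUC (ng/mL×h) and oral bioavailability F (%) were reported.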

[8] = Tmax in Sprague-Dawley rat at 5 mg/kg, po after 1 to 24 hrs by HPLC-MS/MS method; type: ADME, organism-based; conditions: in vivo; outline: as §2
[9] = Half life in Sprague-Dawley rat at 5 mg/kg, po after 1 to 24 hrs by HPLC-MS/MS method; type: ADME, organism-based; conditions: in vivo
[10] = AUC in Sprague-Dawley rat at 5 mg/kg, po after 1 to 24 hrs by HPLC-MS/MS method; type: ADME, organism-based; conditions: in vivo; outline: as §2
[11] = Oral bioavailability in Sprague-Dawley rat at 5 mg/kg after 1 to 24 hrs by HPLC-MS/MS method; type: ADME, organism-based; conditions: in vivo; outline: as §2
[12] = Selectivity index, ratio of CC50 for cytotoxic activity against human HuH7 cells containing HCV subgenomic replicons Ava5-EG(D4AB)SEAP to IC50 for inhibition of NS5A in HCV genotype 1b Ava5 infected in human HuH7 cells containing Ava5-EG(D4AB)SEAP subgenomic replicons

| Compound | EC50 [3] [nM] | CC50 [4] [nM] | further results |
| --- | --- | --- | --- |
| O=C(N[C@@H](C(=O)N1CCC[C@H]1C(=O)Nc1nc(-c2ccccc2)cs1)c1ccccc1)c1ccncc1 | 3.8 | > 50000 | clearance [1]: 62.2 mL/min/kg; Vd [2]: 1.8 L/kg; half-life [5]: 0.5 h; AUC [6]: 296 ng·h/mL; Cmax [7]: 58.3 ng/mL; Tmax [8]: 0.7 h; half-life [9]: 4.5 h; AUC [10]: 125 ng·h/mL; bioavailability [11]: 10.1% |
| O=C(Nc1nccs1)[C@@H]1CCCN1C(=O)[C@H](NC(=O)N1CCOCC1)c1ccccc1 | 9650 | > 50000 | – |
| C[C@@H](NC(=O)N1CCOCC1)C(=O)N1CCC[C@H]1C(=O)Nc1nc(-c2ccccc2)cs1 | 1310 | > 50000 | – |
| O=C(N[C@@H](C(=O)N1CCC[C@H]1C(=O)Nc1nc(-c2ccccc2)cs1)c1ccccc1)C1CCCC1 | 13 | > 50000 | – |
| CC(=O)N[C@@H](C(=O)N1CCC[C@H]1C(=O)Nc1nc(-c2ccccc2)cs1)c1ccccc1 | 16 | > 50000 | – |
| O=C(NC1CC1)N[C@@H](C(=O)N1CCC[C@H]1C(=O)Nc1nc(-c2ccccc2)cs1)c1ccccc1 | 3.5 | > 50000 | – |
| O=C(Nc1nc(-c2ccccc2)cs1)[C@@H]1CCCN1C(=O)[C@H](NC(=S)Nc1ccccc1)c1ccccc1 | 46 | > 50000 | – |
| O=C(NC1CCCCC1)N[C@@H](C(=O)N1CCC[C@H]1C(=O)Nc1nc(-c2ccccc2)cs1)c1ccccc1 | 3.3 | > 50000 | – |
| O=C(Nc1nc(-c2ccccc2)cs1)[C@@H]1CCCN1C(=O)[C@H](NC(=S)NC1CCCCC1)c1ccccc1 | 3.2 | > 50000 | – |
| CC[C@@H](NC(=O)N1CCOCC1)C(=O)N1CCC[C@H]1C(=O)Nc1nc(-c2ccccc2)cs1 | 1630 | > 50000 | – |
| CCN(CC)C(=O)N[C@@H](C(=O)N1CCC[C@H]1C(=O)Nc1nc(-c2ccccc2)cs1)c1ccccc1 | 18 | > 50000 | – |
| O=C(N[C@@H](C(=O)N1CCC[C@H]1c1ncc(-c2ccccc2)s1)c1ccccc1)N1CCOCC1 | 2970 | > 50000 | – |
| O=C(Nc1ccccn1)N[C@@H](C(=O)N1CCC[C@H]1C(=O)Nc1nc(-c2ccccc2)cs1)c1ccccc1 | 30 | > 50000 | – |
| O=C(N[C@@H](C(=O)N1CCC[C@H]1C(=O)Nc1nc(-c2ccccc2)cs1)c1ccccc1)c1ccccc1 | 15 | > 50000 | clearance [1]: 44.8 mL/min/kg; Vd [2]: 4.2 L/kg; half-life [5]: 2.3 h; AUC [6]: 367 ng·h/mL; Cmax [7]: 109 ng/mL; Tmax [8]: 2.3 h; half-life [9]: 2.7 h; AUC [10]: 588 ng·h/mL; bioavailability [11]: 31% |
| CC(C)[C@@H](NC(=O)N1CCOCC1)C(=O)N1CCC[C@H]1C(=O)Nc1nc(-c2ccccc2)cs1 | 990 | > 50000 | – |
| CC(C)(C)c1csc(NC(=O)[C@@H]2CCCN2C(=O)[C@H](NC(=O)N2CCOCC2)c2ccccc2)n1 | 21 | > 50000 | – |
| O=C(Nc1ccccc1)N[C@@H](C(=O)N1CCC[C@H]1C(=O)Nc1nc(-c2ccccc2)cs1)c1ccccc1 | 2.3 | > 50000 | – |
| O=C(Nc1nc(-c2ccccc2)cs1)[C@@H]1CCCN1C(=O)[C@H](NC(=S)NC1CC1)c1ccccc1 | 34 | > 50000 | – |
| CC(C)C(=O)N[C@@H](C(=O)N1CCC[C@H]1C(=O)Nc1nc(-c2ccccc2)cs1)c1ccccc1 | 36 | > 50000 | – |
| O=C(Nc1nc(-c2ccccc2)cs1)[C@@H]1CCCN1C(=O)[C@H](NC(=O)N1CCCC1)c1ccccc1 | 3.1 | > 50000 | clearance [1]: 55.1 mL/min/kg; Vd [2]: 1.1 L/kg; half-life [5]: 0.5 h; AUC [6]: 311 ng·h/mL; Cmax [7]: 63.9 ng/mL; Tmax [8]: 2.8 h; half-life [9]: 2.4 h; AUC [10]: 288 ng·h/mL; bioavailability [11]: 20.4% |
| O=C(N[C@@H](C(=O)N1CCC[C@H]1c1nc(-c2ccccc2)no1)c1ccccc1)N1CCOCC1 | > 50000 | > 50000 | – |
| O=C(Nc1cccnc1)N[C@@H](C(=O)N1CCC[C@H]1C(=O)Nc1nc(-c2ccccc2)cs1)c1ccccc1 | 1.9 | > 50000 | – |

| Compound | EC50 [3] [nM] | CC50 [4] [nM] | further results |
| --- | --- | --- | --- |
| O=C(N[C@@H](C(=O)N1CCC[C@H]1C(=O)Nc1nc(-c2ccccc2)cs1)c1ccccc1)c1cccnc1 | 13 | > 50000 | – |
| O=C(Nc1nc(-c2ccccc2)cs1)[C@@H]1CCCN1C(=O)[C@H](NC(=O)N1CCOCC1)c1ccccc1 | 0.92 | > 50000 | clearance [1]: 38.4 mL/min/kg; Vd [2]: 1.04 L/kg; half-life [5]: 0.46 h; AUC [6]: 436 ng·h/mL; Cmax [7]: 247 ng/mL; Tmax [8]: 0.8 h; half-life [9]: 1.6 h; AUC [10]: 404 ng·h/mL; bioavailability [11]: 18.7% |
| O=C(N[C@@H](C(=O)N1CCC[C@H]1C(=O)Nc1nc(-c2ccccc2)cs1)c1ccccc1)C1CC1 | 4.6 | > 50000 | clearance [1]: 27.1 mL/min/kg; Vd [2]: 1.32 L/kg; Ratio CC50/EC50 [12]: >10000; half-life [5]: 1.3 h; AUC [6]: 635 ng·h/mL; Cmax [7]: 260 ng/mL; Tmax [8]: 0.8 h; half-life [9]: 2.8 h; AUC [10]: 1440 ng·h/mL; bioavailability [11]: 45% |
| CCC(=O)N[C@@H](C(=O)N1CCC[C@H]1C(=O)Nc1nc(-c2ccccc2)cs1)c1ccccc1 | 23 | > 50000 | – |
| CN1CCN(C(=O)N[C@@H](C(=O)N2CCC[C@H]2C(=O)Nc2nc(-c3ccccc3)cs2)c2ccccc2)CC1 | 0.85 | > 50000 | – |
| O=C(Nc1nc(-c2ccccc2)cs1)[C@@H]1CCCN1C(=O)[C@H](NC(=S)NC1CCCC1)c1ccccc1 | 5.2 | > 50000 | – |
| CN(C)C(=O)N[C@@H](C(=O)N1CCC[C@H]1C(=O)Nc1nc(-c2ccccc2)cs1)c1ccccc1 | 11 | > 50000 | – |
| O=C(N[C@@H](C(=O)N1CCC[C@H]1c1nc(-c2ccccc2)cs1)c1ccccc1)N1CCOCC1 | 9440 | > 50000 | – |
| O=C(Nc1nc(C2CCCCC2)cs1)[C@@H]1CCCN1C(=O)[C@H](NC(=O)N1CCOCC1)c1ccccc1 | 6 | > 50000 | – |
| O=C(N[C@@H](C(=O)N1CCC[C@H]1C(=O)Nc1nc(-c2ccccc2)cs1)c1ccccc1)C1CCCCC1 | 14 | > 50000 | – |
| O=C(Nc1nc(-c2ccccc2)cs1)[C@@H]1CCCN1C(=O)[C@H](NC(=S)Nc1cccnc1)c1ccccc1 | 23 | > 50000 | – |
| CC(C)(C)[C@@H](NC(=O)N1CCOCC1)C(=O)N1CCC[C@H]1C(=O)Nc1nc(-c2ccccc2)cs1 | 7060 | > 50000 | – |
| O=C(NC1CCCC1)N[C@@H](C(=O)N1CCC[C@H]1C(=O)Nc1nc(-c2ccccc2)cs1)c1ccccc1 | 13 | > 50000 | – |
| Cc1csc(NC(=O)[C@@H]2CCCN2C(=O)[C@H](NC(=O)N2CCOCC2)c2ccccc2)n1 | 400 | > 50000 | – |
| O=C(Nc1ccncc1)N[C@@H](C(=O)N1CCC[C@H]1C(=O)Nc1nc(-c2ccccc2)cs1)c1ccccc1 | 22 | > 50000 | – |
| O=C(Nc1nc(-c2ccccc2)cs1)[C@@H]1CCCN1C(=O)[C@H](NC(=O)N1CCCCC1)c1ccccc1 | 3.1 | > 50000 | – |
| O=C(N[C@@H](C(=O)N1CCC[C@H]1c1ncc(-c2ccccc2)[nH]1)c1ccccc1)N1CCOCC1 | 98 | > 50000 | – |
| O=C(N[C@@H](C(=O)N1CCC[C@H]1C(=O)Nc1nc(-c2ccccc2)cs1)c1ccccc1)c1ccccn1 | 22 | > 50000 | – |
| CCC[C@@H](NC(=O)N1CCOCC1)C(=O)N1CCC[C@H]1C(=O)Nc1nc(-c2ccccc2)cs1 | 270 | > 50000 | – |
| O=C(NC1CCCCCC1)N[C@@H](C(=O)N1CCC[C@H]1C(=O)Nc1nc(-c2ccccc2)cs1)c1ccccc1 | 3.8 | > 50000 | – |
| CC(C)(C)C(=O)N[C@@H](C(=O)N1CCC[C@H]1C(=O)Nc1nc(-c2ccccc2)cs1)c1ccccc1 | 86 | > 50000 | – |
| CCCC(=O)N[C@@H](C(=O)N1CCC[C@H]1C(=O)Nc1nc(-c2ccccc2)cs1)c1ccccc1 | 15 | > 50000 | – |
